PHOSPHO1 inh: PubChem AID 1565 | Phosphoethanolamine/phosphocholine phosphatase (Homo sapiens), Q8TCT1 | recombinant PHOSPHO1, absorbance phosphatase assay | inhibition, % at 13.3 µM | hit rate 1.1% among 290,000; in the data active means inhibition above about 60%
Target sequence (Q8TCT1 whole entry, looked up): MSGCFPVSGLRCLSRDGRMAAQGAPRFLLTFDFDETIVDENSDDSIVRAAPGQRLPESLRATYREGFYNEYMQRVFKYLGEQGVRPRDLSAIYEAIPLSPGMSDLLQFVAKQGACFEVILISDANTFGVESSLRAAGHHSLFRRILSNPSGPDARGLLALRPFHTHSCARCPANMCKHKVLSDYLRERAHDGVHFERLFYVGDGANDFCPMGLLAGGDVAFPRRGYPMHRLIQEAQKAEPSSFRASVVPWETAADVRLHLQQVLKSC
VIM-2 inh: VIM-2 metallo-beta-lactamase inhibitors, primary screen, biochemical, epi-absorbance readout, Pseudomonas aeruginosa enzyme; purified VIM-2, nitrocefin hydrolysis, epi-absorbance fluorescence; inhibition, % at 5.6 µM; hit rate 0.89% among 290,000;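 active means inhibition above the mean of all tested compounds plus 3 SD, cutoff set per screening run, cut at about 7.5% in these data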;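 further: red hydrolysis product quenches plate fluorescence so inhibitors raise well fluorescence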
IMP-1 inhibitor: IMP-1 metallo-beta-lactamase inhibitors, primary screen, biochemical, epi-absorbance readout, Pseudomonas aeruginosa enzyme; metallo-beta-lactamase IMP-1 (Pseudomonas aeruginosa); purified IMP-1, nitrocefin hydrolysis, epi-absorbance fluorescence; inhibition, % at 5.6 µM; hit rate 0.45% among 290,000;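 active means inhibition above the mean plus 3 SD of all compounds in the same screening run, cut at about 4.5% in these data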
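Assay system: purified recombinant IMP-1 beta-lactamase. Input: IMP-1 0.2 nM before substrate addition. Buffer or medium: Zinc- and detergent-supplemented HEPES buffer, pH 7.1. Schedule: 25 °C, 15 min preincubation, 25 min reaction. Signal: Epi-absorbance fluorescence, 480 nm excitation, 530 nm emission. Evaluation: percent inhibition from optical density relative to buffer-blank wells.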
HCV NS3 hel inh: inhibitors of HCV NS3 helicase, primary screen, biochemical, Cy5 molecular beacon fluorescence; inhibition, % at 10.9 µM; NS3 helicase DNA unwinding; Hepatitis C virus NS3 helicase; hit rate 0.56% among 290,000;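 active means inhibition above the mean of all tested compounds plus 3 SD, set per campaign, cut at about 35% in these data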
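System: NS3 helicase fragment of HCV / Schedule: 1 h at 25 °C / Control set: DMSO alone as 0% and 110 µM thioflavine S as 100% / Reagent: Cy5/quencher beacon DNA duplex and ATP to start / Technique: Cy5 fluorescence / Replication: singlicate / Evaluation: % inhibition of end-to-start signal ratio versus controls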
core dimer inh: inhibitors of HCV core protein dimerization, primary screen, biochemical, TR-FRET, high-throughput | hit rate 0.33% among 300,000 | inhibition, % at 5 µM | AID 1899, 2009 | TR-FRET GST/Flag-core106 dimerization, 1536-well;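 active means inhibition above the mean of all tested compounds plus 3 SD, set per screening campaign, cut at about 45% in these data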
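System: GST-tagged and Flag-tagged HCV core protein residues 1-106 / Input: core106 proteins, GST 13.5 nM and Flag 17 nM / Buffer or medium: KF-containing HEPES buffer, pH 7.45, DTT, CHAPS, BSA / Probe or stimulus: Eu-anti-GST and XL665-anti-Flag labelled anti-tag antibodies / Schedule: 4 h, 22.5 °C incubation / Technique: TR-FRET 671 and 617 nm emission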
SUMO HTRF inh: inhibitors of in vitro SUMOylation cascade, primary screen, biochemical, HTRF, uHTS; SUMO-conjugating enzyme UBC9 (Homo sapiens), P63279; HTRF SUMOylation assay, SAE1/SAE2 + UBC9; inhibition, % at 35 µM; hit rate 0.36% among 290,000; in the data active means inhibition above about 50%, passing the limit was not always enough
Target sequence (P63279 whole entry, looked up): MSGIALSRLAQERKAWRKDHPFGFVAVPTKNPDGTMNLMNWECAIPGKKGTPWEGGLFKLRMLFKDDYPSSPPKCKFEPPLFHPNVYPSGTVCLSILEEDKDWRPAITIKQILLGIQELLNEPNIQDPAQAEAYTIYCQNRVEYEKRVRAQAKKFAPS
Of the large screens only hits and unclear results are named; the others gave an inactive call. In the library only some 3.1% were active in any assay of this set; here they are far more common.

CCOC(OCC)c1cn(Cc2ccc3c(c2)C(=O)c2ccccc2C3=O)nn1	VIM-2 inh 9.9
CCOC(=O)c1c(C)[nH]c(C(=O)N/N=C/c2ccc(OC)c(OC)c2)c1C	PHOSPHO1 inh 75.4
O=C1NN(c2ccccc2)C(=O)/C1=C\c1ccc2c(c1)OCO2	none
Cc1ccc(OCC(=O)OCC(=O)c2cccc([N+](=O)[O-])c2)cc1C	none
Cc1cc(C)c2nc(NCCCNC(=S)NCCCN(C)C)c(C#N)cc2c1	none
CCOC(=O)c1cc(S(=O)(=O)NCc2ccco2)cn1C	none
Cc1ccc(-n2nc3c(=O)n(C(C)C(=O)NCCC4=CCCCC4)nc(C)c3c2C)cc1 (stereo unspecified)	none (no result: SUMO HTRF inh)
Fc1ccccc1CSc1nncn1NCc1cccs1	IMP-1 inhibitor 4.8
Cc1ccc(C2=NN(C(=O)CNCCO)C(c3cccs3)C2)cc1 (stereo unspecified)	none
O=C(c1ccc(-n2cccc2)cc1)N1CCN(Cc2ccccc2)CC1	none
COC(=O)c1cc(S(=O)(=O)NCCc2ccc(SC)cc2)c[nH]1	IMP-1 inhibitor 34
Cc1ccc(-n2c(CCc3nc4ccccc4[nH]3)n[nH]c2=S)cc1	PHOSPHO1 inh 81
Cc1ccc(S(=O)(=O)N2CCN(C(=O)CC3CCCC3)CC2)cc1	IMP-1 inhibitor 4.5
CN1C(=O)C(Cc2cnc[nH]2)NC1=S (stereo unspecified)	none
CSCC[C@H](NC(=O)OC(C)(C)C)c1nnc(SCc2ccc(F)cc2)o1	none
CCCn1c(C)nc2c(c1=O)c1nc3ccccc3nc1n2CCC1=CCCCC1	PHOSPHO1 inh 69, VIM-2 inh 8.3
Cc1ccc(C(=O)N2CCCCC2)cc1S(=O)(=O)N1CCOCC1	none
O=CC1=C(N2CCOCC2)/C(=C/c2ccc(Cl)cc2)CC1	none
CCOc1cc(/C=N/Nc2nc(Nc3ccccc3)nc(N3CCCCC3)n2)ccc1OCC(=O)O	none
O=[N+]([O-])c1cc(C2Nc3cccc4cccc(c34)N2)ccc1Cl	SUMO HTRF inh 59.4
Cc1ccc(C(=O)Nc2ccccc2C(=O)Nc2ccccn2)cc1Cl	none
Cc1cccn2c(=O)c3cc(S(=O)(=O)c4ccccc4)c(=N)n(Cc4cccnc4)c3nc12	VIM-2 inh 10.2
Cc1cc(Nc2ccc(Br)cc2)n2nc(C)nc2n1	none
CN(C)C(CNC(=O)CCCN1C(=O)c2cccc3cccc(c23)C1=O)c1ccccc1 (stereo unspecified)	VIM-2 inh 9.2
CC(=O)c1cccc(N(C(=O)c2ccco2)C(C(=O)NC2CCCC2)c2ccccc2F)c1 (stereo unspecified)	none
CN(CC1CCOCC1)C(=O)CC1C(=O)NCCN1Cc1ccc(F)c(F)c1 (stereo unspecified)	none
CC(=O)Oc1cc2oc(=O)c3c(c2cc1Cl)CCC3	VIM-2 inh 9.7
N#CCCn1c(SCC(=O)N2CCN(S(=O)(=O)c3ccccc3)CC2)nc2ccccc21	PHOSPHO1 inh 86
COc1cccc(CCNC(=O)CC2C(=O)NCCN2Cc2ccc(C)o2)c1 (stereo unspecified)	none (no result: SUMO HTRF inh)
Cc1ccccc1NC(=O)c1sc2nc3c(c(-c4ccco4)c2c1N)CCC3	PHOSPHO1 inh 76
Nc1cccc2c1C(=O)N(C(=O)c1ccc(Cl)c(S(=O)(=O)N3CCCCCC3)c1)C2=O	IMP-1 inhibitor 4.8
O=C1CCN(S(=O)(=O)c2ccc(Cl)cc2)N1	none
CC1=C(C(=O)Nc2ccccc2)C(c2cccnc2)n2nc(-c3cccnc3)nc2N1 (stereo unspecified)	none
CCn1c(SCC(=O)N2CCN(c3ccc(F)cc3)CC2)nc2ccccc2c1=O	none
Nn1c(SC/C=C/c2ccccc2)nnc1-c1ccccn1	PHOSPHO1 inh 84
N#Cc1c(NC(=O)COC(=O)C2CC3C=CC2C3)oc(-c2ccccc2)c1-c1ccccc1 (stereo unspecified)	core dimer inh 69
CCCc1cc(=O)oc2cc(OCC(=O)NCC(O)c3ccccc3)ccc12 (stereo unspecified)	IMP-1 inhibitor 42.2
O=C(COc1ccc(F)c(Cl)c1)c1ccc[nH]1	none

High-throughput results from PubChem BioAssay.
